Data as given in PMC12779259 (Metallomics : integrated biometal science, 2019).
Converted amounts (≈) assume the structure as drawn.

Columns and labels:
S. aureus [1] = test: MIC determination against S. aureus in RPMI; assay type: cell-based, Staphylococcus aureus; details: for ^CuMIC (S. aureus): MIC in 50 μM copper supplemented medium
THP-1 monocytic cells = test: Toxicity testing on THP-1 monocyte cells; assay type: cell-based, human; details: 24 h
[2] = test system: S. aureus strain LAC carrying pHluorin; assay type: cell-based, Staphylococcus aureus; details: mildly acidic medium (pH 6.2)
S. aureus [3] = test: Time to death assay and bactericidal activity; assay type: cell-based, Staphylococcus aureus; details: for mode of action (bactericidal vs bacteriostatic): CFU
S. aureus Newman = test: Membrane potential, DiOC2; assay type: cell-based, Staphylococcus aureus; details: within 30 min; 10 μM PZP-915 and/or 50 μM Cu
[4] = test system: preformed S. aureus biofilms; test: Biofilm eradication assay; assay type: cell-based, Staphylococcus aureus; details: preformed S. aureus Newman biofilms, 24 hours treatment
[5] = Determination of binding constants by UV/Vis; details: 25 uM HEPES buffer pH 7.2
GAPDH = biological target: T1, GAPDH (Staphylococcus aureus, UniProt Q6GIL8); test: GAPDH activity in lysates of treated bacteria; assay type: cell-based; details: 30 minutes treatment; 50 µM Cu, 10 µM PZP-915, 10 µM 915+50 µM Cu
T1 sequence (Q6GIL8 1-336): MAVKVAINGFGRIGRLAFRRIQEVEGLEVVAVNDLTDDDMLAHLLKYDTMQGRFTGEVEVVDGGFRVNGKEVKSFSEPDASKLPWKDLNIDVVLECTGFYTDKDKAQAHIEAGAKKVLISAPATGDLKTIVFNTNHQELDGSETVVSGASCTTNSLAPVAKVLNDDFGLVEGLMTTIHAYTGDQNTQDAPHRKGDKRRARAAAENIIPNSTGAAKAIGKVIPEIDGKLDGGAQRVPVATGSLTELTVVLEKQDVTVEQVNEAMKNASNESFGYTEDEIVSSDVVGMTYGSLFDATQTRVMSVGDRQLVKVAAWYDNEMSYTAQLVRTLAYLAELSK
Procedure, shortened: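 After the 30 min treatment, bacteria washed to remove extracellular copper, then lysed. GAPDH activity measured in the lysates.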

[6] = test system: methicillin resistant S. aureus strains; test: MIC against clinically isolated MRSA strains; assay type: cell-based, Staphylococcus aureus; details: 5 clinically isolated MRSA strains, 50 μM Cu
[7] = Toxicity testing on THP-1 monocyte cells; assay type: cell-based, human; details: human, THP-1 monocytic cells

CNC(=S)NN=CC=NNC(=S)NC [GTSM]
^CuMIC (S. aureus) (S. aureus [1]): 0.3 µM
^CuIC90 (THP1) (THP-1 monocytic cells; IC90 in the presence of 25 μM copper): 0.15 µM
IC90 (THP-1 monocytic cells; read-out: IC90 (THP1), 90% inhibition relative to untreated controls, no Cu): > 10 µM

Carbonyl cyanide m-chlorophenyl hydrazine [CCCP, reference compound]
change of intracellular pH [2]: almost instantaneous pH drop

Iron
concentration up to which no toxicity to S. aureus was observed (S. aureus [1]; metal alone): > 3.2 mM

Cc1nn2c(=O)cc(Cc3ccccc3)[nH]c2c1-c1ccc(Cl)cc1 [PZP-915, 5‐benzyl‐3‐(4‐chlorophenyl)‐2‐methyl‐4H,7H‐pyrazolo[1,5‐a]pyrimidin‐7‐one]
time to achieve complete inhibition of growth (S. aureus [3]; 0.6 µM PZP-915 in the presence of 50 µM Cu): 2 h
recoverable viable bacteria (S. aureus [3]; 24h treatment, 50 μM Cu added, consistent with bactericidal activity): no viable cells could be recovered
mode of action (bactericidal vs bacteriostatic) (S. aureus [3]; 24h treatment, presence of 50 μM Zn): bacteriostatic
mode of action (bactericidal vs bacteriostatic) (S. aureus [3]; 24h treatment, standard medium, absence of Cu): bacteriostatic
Cu concentration required to display similar potency (S. aureus [3]; dose-matrix, 0.6 µM PZP-915): 50 µM
Cu concentration required to exert potent antibacterial properties (S. aureus [3]; dose-matrix, 10 µM PZP-915): 1.25 µM
change of intracellular pH [2]: no or only a minor impact
effect on membrane potential (DiOC2(3) red/green ratio) (S. aureus Newman): decreased the membrane potential, although to a much lesser extent
concentration for complete eradication of S. aureus in biofilms [4]: 0.6 µM
binding constant, 1st order reaction of copper binding [5]: 3.8×10^5 Lmol^−1
binding constant, 2nd order complex with copper [5]: 6.18 Lmol^−1
binding constant, 3rd order complex with copper [5]: 47.65 Lmol^−1
GAPDH activity in cell lysates (GAPDH): did not alter GAPDH activity
activity in medium supplemented with both Cu and BCS (S. aureus [1]; 50 μM Cu, 500 μM BCS): about the same as in standard medium
effect of Fe on activity (S. aureus [1]; 50 μM Fe supplemented medium): no effect
improvement of activity by Zn in comparison to standard medium (S. aureus [1]; 50 μM Zn supplemented medium): 4 fold
impact of BCS addition to standard medium on activity (S. aureus [1]; 500 μM BCS, no Cu supplementation): no impact
^CuMIC (S. aureus) (S. aureus [1]): 0.6 µM
MIC (S. aureus [1]; Staphylococcus aureus, read-out: MIC (S. aureus)): 5 µM (≈ 1.75 µg/mL)
MIC against MRSA strains in comparison to S. aureus Newman [6]: no difference
IC90 at 24 h [7]: > 40 µM
